According to ChEMBL document CHEMBL1134728, “Heterocyclic substituted anthralin derivatives as inhibitors of keratinocyte growth and inducers of differentiation” (Bioorg Med Chem Lett, 2001):

How the values were obtained:
[1] = Compound was tested for the induction of HaCaT keratinocyte differentiation at 1 uM expressed as the amount of cross-linked protein in cornified envelope assay; assay type: functional, Homo sapiens
Outline: (§1)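 Terminal differentiation of HaCaT keratinocytes measured as insoluble cross-linked protein envelopes, using a modified method; protein in envelope preparations quantified by Bradford. Value is the difference in cross-linked protein per mg protein between treated and vehicle-control cells; means ± SEM of three independent experiments; significance vs vehicle p < 0.05.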

[2] = Compound was tested for the induction of HaCaT keratinocyte differentiation at 10 uM expressed as the amount of cross-linked protein in cornified envelope assay; assay type: functional, Homo sapiens; outline: as §1
[3] = Compound was tested for the induction of HaCaT keratinocyte differentiation at 5 uM expressed as the amount of cross-linked protein in cornified envelope assay; assay type: functional, Homo sapiens; outline: as §1
[4] = Deoxyribose degradation measured as hydroxyl radical generation in HaCaT cell at 75 uM expressed as malondialdehyde released; assay type: functional, Homo sapiens
[5] = Activity of LDH release in HaCaT cells after treatment with 2 uM concentration of the compound; assay type: functional, Homo sapiens
Outline: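 LDH activity (mU) released into the HaCaT culture medium after compound treatment, taken as a marker of plasma membrane integrity and cytotoxicity; compared against vehicle controls; N=3.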

[6] = Antiproliferative activity against growth of HaCaT cell was determined; assay type: functional, cell-based; conditions: Homo sapiens

Row | SMILES | Amount of cross-linked protein [1] | Amount of cross-linked protein [2] | Amount of cross-linked protein [3] | DD [4] | LDH release [5] | IC50 [6] [µM]
1 | O=C1c2c(O)cccc2C(C(=O)/C=C/c2ccco2)c2cccc(O)c21 | -0.2 (ug of cross-linked protein) (mg of protein)-1 | 1.9 (ug of cross-linked protein) (mg of protein)-1 | 0.6 (ug of cross-linked protein) (mg of protein)-1 | 1.69 uM mM-1 | 147 mU | 1.5
2 | O=C1c2c(O)cccc2C(C(=O)c2ccc[nH]2)c2cccc(O)c21 | 2.3 (ug of cross-linked protein) (mg of protein)-1 | 6.5 (ug of cross-linked protein) (mg of protein)-1 | 5.7 (ug of cross-linked protein) (mg of protein)-1 | 1.77 uM mM-1 | 202 MU | 0.6
3 | O=C1c2c(O)cccc2C(C(=O)/C=C/c2cccs2)c2cccc(O)c21 | 2 (ug of cross-linked protein) (mg of protein)-1 | 5.6 (ug of cross-linked protein) (mg of protein)-1 | 5 (ug of cross-linked protein) (mg of protein)-1 | 1.13 uM mM-1 | 166 mU | 4.2
4 | O=C1c2c(O)cccc2Cc2cccc(O)c21 [ANTHRALIN] | 3.7 (ug of cross-linked protein) (mg of protein)-1 | 5.8 (ug of cross-linked protein) (mg of protein)-1 | 4.9 (ug of cross-linked protein) (mg of protein)-1 | 2.89 uM mM-1 | 294 mU | 0.7
5 | O=C1c2c(O)cccc2C(C(=O)c2ccco2)c2cccc(O)c21 | 0.5 (ug of cross-linked protein) (mg of protein)-1 | 5.8 (ug of cross-linked protein) (mg of protein)-1 | 3.5 (ug of cross-linked protein) (mg of protein)-1 | 0.41 uM mM-1 | 242 mU | 1.2
6 | O=C1c2c(O)cccc2C(C(=O)c2cc3ccccc3[nH]2)c2cccc(O)c21 | 2 (ug of cross-linked protein) (mg of protein)-1 | 5.7 (ug of cross-linked protein) (mg of protein)-1 | 4.8 (ug of cross-linked protein) (mg of protein)-1 | 0.17 uM mM-1 | 167 mU | 0.7
7 | O=C1c2c(O)cccc2C(C(=O)c2ccsc2)c2cccc(O)c21 | -0.6 (ug of cross-linked protein) (mg of protein)-1 | 3.4 (ug of cross-linked protein) (mg of protein)-1 | 0.6 (ug of cross-linked protein) (mg of protein)-1 | 0.82 uM mM-1 |  | > 5
8 | O=C1c2c(O)cccc2C(C(=O)c2cccs2)c2cccc(O)c21 | -0.9 (ug of cross-linked protein) (mg of protein)-1 | 3.7 (ug of cross-linked protein) (mg of protein)-1 | 0.7 (ug of cross-linked protein) (mg of protein)-1 | 0.65 uM mM-1 |  | > 5
9 | O=C1c2cccc(O)c2C(=O)c2c(O)cccc21 [DANTHRON] | 0.6 (ug of cross-linked protein) (mg of protein)-1 | 0 (ug of cross-linked protein) (mg of protein)-1 | -0.1 (ug of cross-linked protein) (mg of protein)-1 |  |  | 
10 | O=C1c2c(O)cccc2C(C(=O)c2ccccc2)c2cccc(O)c21 |  |  |  | 2.31 uM mM-1 |  | > 5
